According to article PMC2810129 (Journal of medicinal chemistry, 2009):
Like-named read-outs stand apart in the source and are kept apart here.

What was measured:
[1] = test system: J774 murine monocyte-like macrophage line (subclone G8); test: Toxicity assay; type: cell-based
P. falciparum parasites = test: In vitro malaria growth inhibition assay, strain not specified or both strains; type: cell-based, Plasmodium falciparum; details: drug resistant and sensitive parasites
Procedure, shortened: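 P. falciparum D6 (chloroquine-sensitive, Sierra Leone I) and W2 (chloroquine-resistant, Indochina I) clones were cultured under 90% N2/5% O2/5% CO2 with 10% human serum and 6% haematocrit A+ red cells. Cultures at 3% parasitaemia with ≥70% rings were put on predosed plates for 24 h. [3H]-hypoxanthine was then added for 18 h, and cells were harvested and counted. IC50 was taken from a four-parameter nonlinear regression.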

PfKASIII [2] = molecular target: T1, PfKASIII (Plasmodium falciparum, UniProt O77078); test: PfKASIII inhibitor screen; type: biochemical
bacterial KAS enzymes = details: cited from earlier work
PfKASIII [3] = molecular target: T1, PfKASIII; details: read-out: PfKASIII IC50; cited from earlier work

## c1ccc(SSc2ccccc2)cc1 [Compound 1d]
[1]
  toxicity against the mammalian cell line (in words): little toxicity

## O=S(=O)(Nc1cccc(Cl)c1)c1ccccc1 [Compound 2b]
[1]
  toxicity against the mammalian cell line (in words): significant toxicity

## COc1ncnc(NS(=O)(=O)c2ccc(N)cc2)c1OC [Compound 2c]
P. falciparum parasites
  antimalarial activity / parasite growth inhibition (in words): robust antimalarial activity
PfKASIII [2]
  IC50: > 1000 µM
  PfKASIII inhibition (in words): failed to inhibit PfKASIII at the highest concentration tested

## C/C=C/CCCCCCCC(=O)NS(=O)(=O)c1ccc(N)cc1 [Compound 2e]
PfKASIII [2]
  IC50: > 1000 µM
  PfKASIII inhibition (in words): failed to inhibit PfKASIII at the highest concentration tested

## O=[N+]([O-])c1c(Cl)sc(Cl)c1S(=O)(=O)Nc1ccc(C(F)(F)F)cc1 [Compound 2g]
P. falciparum parasites
  antimalarial activity / parasite growth inhibition (in words): modest activity

## Cc1ccc(S(=O)(=O)c2cc(O)c3ccccc3c2O)cc1 [Compound 3a]
[1]
  toxicity against the mammalian cell line (in words): little toxicity

## NC1CCC(S(=O)(=O)c2cc(O)c3ccccc3c2O)CC1 (stereo not drawn) [Compound 3b]
[1]
  toxicity against the mammalian cell line (in words): little toxicity

## Nc1ccc(S(=O)(=O)c2cc(O)c3ccccc3c2O)c(Cl)c1 [Compound 3c]
PfKASIII [2]
  PfKASIII inhibition (in words): the most potent compound within the class of sulfonyls

## CC(C)c1ccc(S(=O)(=O)c2ccc(C(C)C)cc2)cc1 [Compound 3g]
[1]
  toxicity against the mammalian cell line (in words): significant toxicity

## Cc1ccc(S/C=C/S(=O)(=O)Cc2ccccc2)cc1 [Compound 3n]
[1]
  toxicity against the mammalian cell line (in words): significant toxicity

## CCCCS(=O)(=O)CCOC(=O)c1ccc([N+](=O)[O-])cc1 [Compound 3r]
P. falciparum parasites
  antimalarial activity / parasite growth inhibition (in words): fail to inhibit parasite growth
PfKASIII [2]
  PfKASIII inhibition (in words): potent inhibitors of PfKASIII
[1]
  toxicity against the mammalian cell line (in words): significant toxicity

## C=C/C(C)=C/[C@@]1(C)SC(=O)C(C)=C1O [Thiolactomycin]
Bacterial KAS enzymes
  in vivo IC50, bacterial KAS enzymes: 75 µM
PfKASIII [3]
  IC50: > 330 µM
